These results are taken from ChEMBL document CHEMBL3526154, “Metabolism, pharmacokinetics, tissue distribution, and stability studies of the prodrug analog of an anti-hepatitis B virus dinucleoside phosphorothioate” (Drug Metab Dispos, 2012).

For orientation: half-life means the time in which the quantity being followed falls by half. A higher half-life goes with slow decline.

Data set [1] deals with Liver. The experiment in a line: Drug level in human liver S9 fraction treated with Rp,Sp-dinucleotide-2 at 10 uM by HPLC analysis. The note with it: s9, 10 µM. Format: ADME, subcellular. A digest of the protocol:
(§1)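 Pooled human liver S9 (1 mg/ml), alamethicin-treated (10 μg/ml, 15 min on ice), with NADPH 1.3 mM, UDP-GlcUA 5 mM in 1× PBS; substrate 10 μM final. Incubated 37°C shaking; sampled 1, 4, 6 h, acetonitrile quench, centrifuged, supernatant lyophilised, reconstituted in water; HPLC (C18, 25°C, 5–50% acetonitrile in 0.1 M NH4OAc over 45 min) and LC/MS.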

Data set [2] has as its system Liver. The experiment in a line: Drug level in human liver S9 fraction treated with Rp,Sp-dinucleotide-2 at 10 uM by LC/MS analysis. Particulars: s9, 10 µM. The data set is classed as ADME, subcellular. A digest of the protocol:
as §1

A short description of data set [3]: Half life of the compound in simulated gastric fluid by HPLC analysis. Format: ADME. In outline:
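Stock of 2 mg/100 µl in DMSO; 10 µl added to 200 µl simulated gastric fluid (NaCl, porcine pepsin, HCl, pH 1.2) or simulated intestinal fluid (KH2PO4, NaOH, pancreatin, pH 6.8), 37°C. Aliquots at 15 min, 30 min, 1 h, 3 h were quenched with acetonitrile (SGF neutralised to pH 7.0), centrifuged, lyophilised, reconstituted in water, analysed by C18 HPLC.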

Data set [4] is described as follows: Stability of the compound in simulated intestinal fluid by HPLC analysis. Format: ADME. The note with it: simulated gi fluid. In outline:
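Simulated intestinal fluid: KH2PO4 6.8 g/l with NaOH, pancreatin 10 g/l, pH 6.8. DMSO stock (2 mg/100 μl), 10 μl added to 200 μl SIF, 37°C; aliquots at 15 min, 30 min, 1 h, 3 h quenched with acetonitrile, centrifuged, supernatant lyophilised, reconstituted in water, analysed by C18 HPLC.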

For data set [5], the system named is Liver microsome. The experiment in a line: Drug level in human liver microsomes treated with Rp,Sp-dinulceotide-2 at 10 uM incubated up to 8 hrs by HPLC analysis. The data set is classed as ADME. In outline:
(§2)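 Liver microsomes 1 mg/ml pretreated with alamethicin 10 μg/ml on ice 15 min; NADPH 1.3 mM and UDP-GlcUA 5 mM added in 1× PBS, substrate 10 μM final. Shaking bath at 37°C; aliquots at 1, 4, 6, 8 h quenched with acetonitrile, centrifuged, supernatant lyophilised and redissolved in water; analysed by C18 HPLC (5–50% acetonitrile/0.1 M NH4OAc gradient) and LC/MS.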

The subject of data set [6] is Liver microsome. The experiment in a line: Drug level in human liver microsomes treated with Rp,Sp-dinulceotide-2 at 10 uM incubated up to 8 hrs by LC/MS analysis. Format: ADME. In outline: as §2
In general terms: Liver microsomes are vesicles of endoplasmic reticulum, rich in cytochrome P450 enzymes.

Data set [7] in a line: Drug metabolism in human liver S9 fraction assessed as Rp,Sp-dinucleotide-1 (O-((2R,3S,5R)-5-(6-amino-9H-purin-9-yl)-3-hydroxytetrahydrofuran-2-yl)methyl O-(2R,3R,4R,5R)-5-(2,4-dioxo-3,4-dihydropyrimidin-1(2H)-yl)-2-(hydroxymethyl)-4-methoxytetrahydrofuran-3-yl S-hydrogen phosphorothioate) metabolite formation at 10 uM by HPLC analysis. Particulars: s9, 10 µM. The data set is classed as ADME, subcellular. In outline:
(§3)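 Pooled human liver S9 (1 mg/ml) pretreated 15 min on ice with alamethicin (10 µg/ml). Incubated with prodrug (10 µM), NADPH 1.3 mM, UDP-GlcUA 5 mM, S-adenosylmethionine 0.1 mM, PAPS 0.1 mM and acetyl-CoA 1 mM in PBS at 37°C with shaking. Sampled at 1, 4 and 6 h, acetonitrile-quenched, then analysed by HPLC and LC/MS.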

A short description of data set [8]: Drug metabolism in human liver S9 fraction assessed as Rp,Sp-dinucleotide-1 (O-((2R,3S,5R)-5-(6-amino-9H-purin-9-yl)-3-hydroxytetrahydrofuran-2-yl)methyl O-(2R,3R,4R,5R)-5-(2,4-dioxo-3,4-dihydropyrimidin-1(2H)-yl)-2-(hydroxymethyl)-4-methoxytetrahydrofuran-3-yl S-hydrogen phosphorothioate) metabolite formation at 10 uM by LC/MS analysis. Format: ADME, subcellular. The note with it: s9, 10 µM. A digest of the protocol: as §3

Data set [9] relates to Liver microsome. The experiment in a line: Drug metabolism in human liver microsomes assessed as Rp,Sp-dinucleotide-1 (O-((2R,3S,5R)-5-(6-amino-9H-purin-9-yl)-3-hydroxytetrahydrofuran-2-yl)methyl O-(2R,3R,4R,5R)-5-(2,4-dioxo-3,4-dihydropyrimidin-1(2H)-yl)-2-(hydroxymethyl)-4-methoxytetrahydrofuran-3-yl S-hydrogen phosphorothioate) metabolite formation at 10 uM incubated up to 8 hrs by HPLC analysis. Format: ADME. A digest of the protocol:
(§4)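 Microsomes (1 mg/ml) pretreated 15 min on ice with alamethicin (10 µg/ml). Incubated with prodrug (10 µM final), NADPH 1.3 mM and UDP-GlcUA 5 mM in PBS at 37°C with shaking. Sampled at 1, 4, 6 and 8 h and quenched with acetonitrile. Supernatant lyophilised, reconstituted in water, analysed by C18 HPLC and by LC/MS.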

For data set [10], the system named is Liver microsome. The experiment in a line: Drug metabolism in human liver microsomes assessed as Rp,Sp-dinucleotide-1 (O-((2R,3S,5R)-5-(6-amino-9H-purin-9-yl)-3-hydroxytetrahydrofuran-2-yl)methyl O-(2R,3R,4R,5R)-5-(2,4-dioxo-3,4-dihydropyrimidin-1(2H)-yl)-2-(hydroxymethyl)-4-methoxytetrahydrofuran-3-yl S-hydrogen phosphorothioate) metabolite formation at 10 uM incubated up to 8 hrs by LC/MS analysis. Format: ADME. In outline: as §4

The nature of data set [11]: Time for almost complete conversion of the compound to 1 in simulated intestinal fluid by HPLC analysis.

Structures are written as SMILES.

For `CO[C@@H]1[C@H](OP(=O)(S)OC[C@H]2O[C@@H](n3cnc4c(N)ncnc43)C[C@@H]2O)[C@@H](CO)O[C@H]1n1ccc(=O)[nH]c1=O` (some centres not stated) [INARIGIVIR], the Drug metabolism result in the data set on Liver [1], with Liver [2], in the data set on Liver microsome [5] and with Liver microsome [6] was “metabolite_detected” in each case. For the same compound, the half-life in data set [3] was < 0.25 h. For the same compound, the Stability result in data set [4] is listed as “Stable”.

`CO[C@@H]1[C@H](OP(=O)(OC[C@H]2O[C@@H](n3cnc4c(N)ncnc43)C[C@@H]2O)SCOC(=O)OC(C)C)[C@@H](CO)O[C@H]1n1ccc(=O)[nH]c1=O` (some centres not stated) [INARIGIVIR SOPROXIL]: the Drug metabolism result (in data set [7]; in data set [8]; in the data set on Liver microsome [9]; with Liver microsome [10]) was “metabolite_detected” in each case. In data set [3], the half-life was > 3 h. This compound also yielded a time for complete conversion in data set [11] of 180 min.
